Legend:
HaCaT [1] = assay: Antiproliferative activity against human HaCaT cells assessed as dispersed cells after 48 hrs by phase-contrast microscopic analysis; assay type: functional, cell-based
Method in brief: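 HaCaT keratinocytes (non-transformed human line) treated for 48 h, then dispersed cells counted by phase-contrast microscopy. Inhibition = (1 − test/control) × 100, from means of test (N = 3) versus control (N = 6–8). Significance by Student's t-test (P < 0.05). IC50 obtained by nonlinear regression.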

[2] = test system: Radical scavenging activity; assay: Antioxidant activity assessed as DPPH free radical scavenging activity; assay type: functional
Method in brief: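 Cell-free DPPH radical interaction: compound effect on DPPH absorbance read at 520 nm. Percent interaction = (1 − test absorbance/control absorbance) × 100, from mean of N = 3 versus control N = 8. EC50 is the concentration giving 50% decrease in DPPH absorbance. NDGA and α-tocopherol served as positive controls.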

HaCaT [3] = assay: Cytotoxicity against human HaCaT cells assessed as LDH release at 2 uM after 4 hrs by UV method; assay type: functional
Method in brief: (§1)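 HaCaT cells exposed to test compound for 4 h at 37 °C. Extracellular LDH activity measured by UV method with pyruvate and NADH and reported in mU/mL (N = 3, SD < 10%). Vehicle control was 0.2% DMSO in culture medium. Brij 35 with ultrasound served as positive control. Significance versus vehicle at P < 0.05.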

HaCaT [4] = assay: Cytotoxicity against human HaCaT cells assessed as LDH release at 2 uM after 4 hrs by UV method relative to control; assay type: functional; method in brief: as §1

Row | Structure (SMILES) | IC50 (HaCaT [1]) | EC50 [2] | Activity (HaCaT [3]) | Activity (HaCaT [4])
1 | COc1cc(O)c2c(=O)c3ccccc3n(C)c2c1 | > 50 µM | – | – | –
2 | CCn1c2ccccc2c(=O)c2c(O)cc(O)cc21 | > 50 µM | – | – | –
3 | Cn1c2ccccc2c(=O)c2c(O)cc(O)cc21 | 0.6 µM | > 500 µM | 74.3 mU/ml | –
4 | Cn1c2ccccc2c(=O)c2c(O)cccc21 | > 50 µM | – | – | –
5 | COc1cccc2c1c(=O)c1ccccc1n2C | > 50 µM | – | – | –
6 | CCn1c2ccccc2c(=O)c2c(O)cccc21 | > 50 µM | – | – | –
7 | CCCn1c2ccccc2c(=O)c2c(O)cccc21 | > 50 µM | – | – | –
8 | CCCn1c2ccccc2c(=O)c2c(O)cc(O)cc21 | > 50 µM | – | – | –
9 | Cn1c2ccccc2c(=O)c2ccccc21 | 38.9 µM | – | – | –
10 | Cc1cccc2c1c(=O)c1c(O)cc(O)cc1n2C | > 50 µM | – | – | –
11 | COc1ccc(CCn2c3ccccc3c(=O)c3c(O)cccc32)cc1 | 6.3 µM | > 500 µM | 74.6 mU/ml | –
12 | COc1ccc(CCn2c3ccccc3c(=O)c3c(O)cccc32)cc1OC | 7 µM | > 500 µM | – | –
13 | COc1cc(CCn2c3ccccc3c(=O)c3c(O)cccc32)cc(OC)c1OC | 45.5 µM | – | – | –
14 | O=c1c2ccccc2n(CCCc2ccccc2)c2cccc(O)c12 | > 50 µM | – | – | –
15 | O=c1c2ccccc2n(CCCCc2ccccc2)c2cccc(O)c12 | > 50 µM | – | – | –
16 | CCOc1cc(O)c2c(=O)c3ccccc3n(CC)c2c1 | > 50 µM | – | – | –
17 | O=c1c2ccccc2n(Cc2ccccc2)c2cc(O)cc(O)c12 | 3.7 µM | > 500 µM | 76.8 mU/ml | –

Row | Structure (SMILES) | IC50 (HaCaT [1]) | EC50 [2] | Activity (HaCaT [3]) | Activity (HaCaT [4])
18 | O=c1c2ccccc2n(Cc2ccccc2)c2cc(OCc3ccccc3)cc(O)c12 | > 50 µM | – | – | –
19 | O=c1c2ccccc2n(CCCc2ccccc2)c2cc(O)cc(O)c12 | 40.5 µM | – | – | –
20 | COc1ccc(Cn2c3ccccc3c(=O)c3ccccc32)cc1OC | > 50 µM | > 500 µM | – | –
21 | CC(=O)CC(=O)n1c2ccccc2c(=O)c2ccccc21 | 27.8 µM | – | – | –
22 | CC(=O)CC(=O)n1c2ccccc2c(=O)c2c(O)cccc21 | 3.3 µM | > 500 µM | 74 mU/ml | –
23 | O=c1c2ccccc2n(Cc2ccccc2)c2cccc(O)c12 | 2.5 µM | > 500 µM | 74.9 mU/ml | –
24 | O=c1c2ccccc2n(Cc2ccccc2)c2cccc(OCc3ccccc3)c12 | 7.5 µM | > 500 µM | 72.1 mU/ml | –
25 | O=c1c2ccccc2n(Cc2ccccc2)c2ccc(Cc3ccccc3)c(O)c12 | 13 µM | – | – | –
26 | O=c1c2ccccc2n(Cc2ccc([N+](=O)[O-])cc2)c2cccc(O)c12 | 1.8 µM | > 500 µM | – | 86.7 mU/ml
27 | O=c1c2ccccc2n(CCc2ccccc2)c2cccc(O)c12 | 41.5 µM | – | – | –
28 | O=c1c2ccccc2n(CCc2ccc(O)cc2)c2cccc(O)c12 | 20.1 µM | > 500 µM | – | –
29 | O=c1c2ccccc2[nH]c2cc(O)cc(O)c12 | – | > 500 µM | – | –
30 | O=c1c2ccccc2[nH]c2cccc(O)c12 | > 50 µM | > 500 µM | – | –
31 | O=c1c2ccccc2n(Cc2ccccc2)c2ccccc12 | > 50 µM | – | – | –
32 | O=c1c2ccccc2[nH]c2ccccc12 [ACRIDONE] | > 50 µM | – | – | –
33 | COc1cc2c(c3c1c(=O)c1ccccc1n3C)C=CC(C)(C)O2 [ACRONINE] | 3.2 µM | > 500 µM | 70.4 mU/ml | –
34 | O=C1c2c(O)cccc2Cc2cccc(O)c21 [ANTHRALIN] | – | 16.7 µM | – | 122.8 mU/ml
